Calls of active or inactive are those of the source. The rule behind the calls is not given here.
Tests used:
Polyamine oxidase 1 = target: T1, Polyamine oxidase 1 (Zea mays, UniProt O64411); experiment: Inhibition of maize PAO at pH 6.5 by spectrophotometry-based Dixon plot method
T1 sequence (O64411 whole entry): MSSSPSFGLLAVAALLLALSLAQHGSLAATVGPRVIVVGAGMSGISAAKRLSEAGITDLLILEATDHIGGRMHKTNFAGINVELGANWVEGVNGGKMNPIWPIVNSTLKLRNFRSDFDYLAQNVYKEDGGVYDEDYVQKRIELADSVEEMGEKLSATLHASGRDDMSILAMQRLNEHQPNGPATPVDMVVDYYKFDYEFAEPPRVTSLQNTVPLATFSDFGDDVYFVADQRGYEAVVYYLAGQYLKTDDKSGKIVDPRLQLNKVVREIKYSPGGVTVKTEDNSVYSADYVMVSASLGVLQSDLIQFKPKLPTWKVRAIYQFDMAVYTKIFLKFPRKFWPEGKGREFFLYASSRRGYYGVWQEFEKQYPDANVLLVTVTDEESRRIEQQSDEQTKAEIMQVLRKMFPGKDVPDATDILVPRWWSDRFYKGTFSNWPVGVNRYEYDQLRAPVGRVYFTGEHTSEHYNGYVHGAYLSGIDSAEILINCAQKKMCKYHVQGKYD
Outline: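 H₂O₂ was detected by peroxidase-coupled 4-aminoantipyrine/3,5-dichloro-2-hydroxybenzenesulfonate adduct at 515 nm. Ki was obtained by the Dixon method. Mean of three experiments, each in duplicate.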

HeLa [1] = experiment: Antiproliferative activity against human HeLa cells at 1 uM after 48 hrs by MTT assay; type: functional, cell-based
Outline: (§1)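 Cells seeded at 2.5 × 10³ cells/well in DMEM with 10% FBS and allowed to adhere. They were then exposed to the test compound (0.1-10 μM) for 24, 48, 72 and 96 h. MTT reduction was read at 550 nm, and viability was taken as OD treated / OD untreated control × 100. At least three independent experiments, compared by two-way ANOVA.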

HeLa [2] = experiment: Antiproliferative activity against human HeLa cells at 1 uM after 72 hrs by MTT assay; type: functional, cell-based; outline: as §1
HeLa [3] = experiment: Antiproliferative activity against human HeLa cells at 1 uM after 96 hrs by MTT assay; type: functional, cell-based; outline: as §1
U-373MG ATCC [4] = experiment: Antiproliferative activity against human U373MG cells at 1 uM after 48 hrs by MTT assay; type: functional, cell-based; outline: as §1
U-373MG ATCC [5] = experiment: Antiproliferative activity against human U373MG cells at 1 uM after 72 hrs by MTT assay; type: functional, cell-based; outline: as §1
U-373MG ATCC [6] = experiment: Antiproliferative activity against human U373MG cells at 1 uM after 96 hrs by MTT assay; type: functional, cell-based; outline: as §1
HeLa [7] = experiment: Cytostatic activity in human HeLa cells at 1 uM after 48 hrs by trypan blue assay; type: functional, cell-based
Outline: (§2)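 Cells seeded in DMEM with 10% FBS at 2.5 × 10³ cells/well and allowed to adhere. They were then incubated with or without 1 μM compound for 0, 24, 48, 72 and 96 h. Trypan blue exclusion was used: unstained cells were counted twice in a Neubauer chamber, in duplicate, and reported as living cell number (×10⁷). At least three independent runs, with two-way ANOVA against control.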

HeLa [8] = experiment: Cytostatic activity in human HeLa cells at 1 uM after 72 hrs by trypan blue assay; type: functional, cell-based; outline: as §2
HeLa [9] = experiment: Cytostatic activity in human HeLa cells at 1 uM after 96 hrs by trypan blue assay; type: functional, cell-based; outline: as §2
U373 MG [10] = experiment: Cytostatic activity in human U373MG cells at 1 uM after 48 hrs by trypan blue assay; type: functional, cell-based; details: U-373MG ATCC; outline: as §2
U373 MG [11] = experiment: Cytostatic activity in human U373MG cells at 1 uM after 72 hrs by trypan blue assay; type: functional, cell-based; details: U-373MG ATCC; outline: as §2
U373 MG [12] = experiment: Cytostatic activity in human U373MG cells at 1 uM after 96 hrs by trypan blue assay; type: functional, cell-based; details: U-373MG ATCC; outline: as §2
HeLa [13] = experiment: Cytotoxicity against human HeLa cells at 10 uM after 24 to 96 hrs by MTT assay; type: functional, cell-based; outline: as §1
U-373MG ATCC [14] = experiment: Cytotoxicity against human U373MG cells at 10 uM after 24 to 96 hrs by MTT assay; type: functional, cell-based; outline: as §1

## NCCCCCN=C(N)NCC1CC1
Polyamine oxidase 1
  Ki: 2580 nM

## CC(C)=CCNC(=N)NCCCCN
Polyamine oxidase 1
  Ki: 15 nM

## C#CCNC(=N)NCCCCN
Polyamine oxidase 1
  Ki: 250 nM

## NCCCCN=C(N)Nc1ccc(F)cc1
Polyamine oxidase 1
  Ki: 630 nM

## N=C(N)NCCCCCCCCNCCCCCCCCNC(=N)N [IMINOCTADIENE]
Polyamine oxidase 1
  Ki: 7.5 nM

## C/C=C/CNC(=N)NCCCCCCCCNCCCCCCCCNC(=N)N
Polyamine oxidase 1
  Ki: 1.1 nM

## CC(C)=CCNC(N)=NCCCCN=C(N)N
Polyamine oxidase 1
  Ki: 700 nM

## CC(C)=CCNC(=N)NCCCCCCN
Polyamine oxidase 1
  Ki: 22 nM

## CC(C)=CCNC(N)=NCCCCCCCCNCCCCCCCCN=C(N)N
Polyamine oxidase 1
  Ki: 3 nM

## C=CCNC(=N)NCCCCN
Polyamine oxidase 1
  Ki: 130 nM

## N=C(N)NCCCCN [AGMATINE]
Polyamine oxidase 1
  Ki: 3000 nM

## CC(C)=CCNC(=N)NCCCCCN
Polyamine oxidase 1
  Ki: 10 nM

## NCCCCCN=C(N)NC/C=C/c1ccccc1
Polyamine oxidase 1
  Ki: 1530 nM

## CC(C)=CCNC(N)=Nc1ccc(CN)cc1
Polyamine oxidase 1
  Ki: 18000 nM

## N=C(N)NCCCCCCCCNCCCCCCCCNC(=N)NCC1CC1
Polyamine oxidase 1
  Ki: 0.08 nM
HeLa [1]
  Activity: Active
HeLa [2]
  Activity: Active
HeLa [3]
  Activity: Active
U-373MG ATCC [4]
  Activity: Active
U-373MG ATCC [5]
  Activity: Active
U-373MG ATCC [6]
  Activity: Active
HeLa [7]
  Activity: Active
HeLa [8]
  Activity: Active
HeLa [9]
  Activity: Active
U373 MG [10]
  Activity: Active
U373 MG [11]
  Activity: Active
U373 MG [12]
  Activity: Active
HeLa [13]
  Activity: Active
U-373MG ATCC [14]
  Activity: Active

## C=C(C)CCNC(N)=NCCCCCCCCNCCCCCCCCN=C(N)N
Polyamine oxidase 1
  Ki: 0.5 nM

## CC(C)=CCN=C(N)NCCCCCCCCNCCCCCCCCN=C(N)NCC=C(C)C
Polyamine oxidase 1
  Ki: 1.7 nM

## N=C(NCCCCCN)NCCC1CCCCC1
Polyamine oxidase 1
  Ki: 1720 nM

## CC(C)=CCNC(=N)NCCCNCCCN
Polyamine oxidase 1
  Ki: 1210 nM

## COc1cccc(CNC(N)=NCCCCCN)c1
Polyamine oxidase 1
  Ki: 1150 nM

## C#CCNC(N)=NCCCCCCCCNCCCCCCCCN=C(N)N
Polyamine oxidase 1
  Ki: 0.7 nM

## CC(C)=CCN=C(N)NCCCCN=C(N)NCC=C(C)C
Polyamine oxidase 1
  Ki: 1500 nM

## NC(N)=NCCCCCCCCNCCCCCCCCN=C(N)NCc1ccccc1
Polyamine oxidase 1
  Ki: 1 nM

## NCCCCCCCCN [DIAMINOOCTANE]
Polyamine oxidase 1
  Ki: 300 nM
